According to ChEMBL document CHEMBL4028899, “Tyrocidine A Analogues Bearing the Planar d-Phe-2-Abz Turn Motif: How Conformation Impacts Bioactivity” (J Med Chem, 2017):
Converted amounts (≈) assume the structure as drawn. The source made the active and inactive calls. No cut-off for these calls is given here. Square brackets hold non-standard residues; d marks the D form. Peptide text beside a SMILES is read from it. Orn = NCCC[C@H](N)C(=O)O; 2Abz = Nc1ccccc1C(=O)O

Legend:
Escherichia coli = assay: Antibacterial activity against Escherichia coli after 18 hrs; format: functional
Outline: (§1)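 Broth microdilution in non-cation-adjusted MHB. Overnight 37 °C cultures adjusted to OD 0.1, then diluted 1:100. Two-fold compound dilutions were prepared in the plate before inoculation, with growth and sterility controls. Plates were incubated 18 h at 37 °C and read at OD600. MIC was the lowest concentration with no growth, from three concordant experiments each with three internal replicates.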

Pseudomonas aeruginosa [1] = assay: Antibacterial activity against Pseudomonas aeruginosa after 18 hrs; format: functional; outline: as §1
Staphylococcus aureus [2] = assay: Antibacterial activity against Staphylococcus aureus after 18 hrs; format: functional; outline: as §1
Staphylococcus aureus [3] = assay: Antibacterial activity against Staphylococcus aureus assessed as induction of cell membrane rupture at 4 times MIC after 1 hr by uranyl acetate/lead citrate staining-based transmission electron microscopic method; format: functional
Outline: (§2)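 Overnight cultures in non-cation-adjusted MHB were diluted to OD 0.4. 1 mL aliquots were incubated 1 h at 37 °C with compound at 4 x MIC or without compound (control). Cells were washed in Tris buffer (pH 7.4) and fixed in 4% glutaraldehyde for 2 h at room temperature. They were post-fixed in 1% osmium tetroxide, ethanol/acetone dehydrated, epoxy embedded (60 °C, 48 h), ultrathin sectioned and imaged by TEM.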

Staphylococcus aureus [4] = assay: Antibacterial activity against Staphylococcus aureus assessed as induction of cell wall rupture at 4 times MIC after 1 hr by uranyl acetate/lead citrate staining-based transmission electron microscopic method; format: functional; outline: as §2
Staphylococcus aureus [5] = assay: Antibacterial activity against Staphylococcus aureus assessed as decrease in intracellular density at 4 times MIC after 1 hr by uranyl acetate/lead citrate staining-based transmission electron microscopic method; format: functional, cell-based; outline: as §2
Pseudomonas aeruginosa [6] = assay: Antibacterial activity against Pseudomonas aeruginosa assessed as induction of cell membrane rupture at 4 times MIC after 1 hr by uranyl acetate/lead citrate staining-based transmission electron microscopic method; format: functional; outline: as §2
Candida albicans [7] = assay: Antifungal activity against Candida albicans after 48 hrs; format: functional
Outline: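 A single C. albicans colony was taken into RPMI, adjusted to OD 0.1 and diluted 1:100. Two-fold compound dilutions were set up as for the bacterial microdilution and incubated 48 h. MIC was scored visually from colonies on the well bottoms as the lowest concentration with no growth, from three concordant experiments each with three internal replicates.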

Candida albicans [8] = assay: Antifungal activity against Candida albicans after 48 hrs in presence of 0.39 uM amphotericin B; format: functional
Outline: (§3)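 C. albicans in RPMI (OD 0.1, diluted 1:100) was tested by two-fold compound dilution with 48 h incubation. The medium was supplemented with amphotericin B at 0.78 or 1.56 µM, giving a final 0.39 or 0.78 µM per well. MIC was read visually as no colony growth, from three concordant experiments each with three internal replicates.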

Candida albicans [9] = assay: Antifungal activity against Candida albicans after 48 hrs in presence of 0.78 uM amphotericin B; format: functional; outline: as §3
[10] = Solubility of the compound in water; format: physicochemical; conditions: buffer
Pseudomonas aeruginosa [11] = assay: Antibacterial activity against Pseudomonas aeruginosa assessed as induction of total membrane lysis at 4 times MIC after 1 hr by uranyl acetate/lead citrate staining-based transmission electron microscopic method; format: functional; outline: as §2
Pseudomonas aeruginosa [12] = assay: Antibacterial activity against Pseudomonas aeruginosa assessed as induction of cell blebbing at 4 times MIC after 1 hr by uranyl acetate/lead citrate staining-based transmission electron microscopic method; format: functional; outline: as §2

MIC (Escherichia coli) | MIC (Pseudomonas aeruginosa [1]) | MIC (Staphylococcus aureus [2]) | MIC (Candida albicans [7]) | MIC (Candida albicans [8]) | MIC (Candida albicans [9]) | solubility [10] | Structure (SMILES) | Activity (Staphylococcus aureus [3]) | Activity (Staphylococcus aureus [4]) | Activity (Staphylococcus aureus [5]) | Activity (Pseudomonas aeruginosa [6]) | Activity (Pseudomonas aeruginosa [11]) | Activity (Pseudomonas aeruginosa [12])
25 µM (≈ 31.8 µg/mL) | 100 µM (≈ 127 µg/mL) | 1.56 µM (≈ 1.98 µg/mL) | 3.12 µM (≈ 3.97 µg/mL) | 0.78 µM | 0.39 µM |  | CC(C)C[C@@H]1NC(=O)[C@H](CCCN)NC(=O)[C@H](C(C)C)NC(=O)[C@H](Cc2ccc(O)cc2)NC(=O)[C@H](CCC(N)=O)NC(=O)[C@H](CC(N)=O)NC(=O)[C@@H](Cc2ccccc2)NC(=O)[C@H](Cc2ccccc2)NC(=O)[C@@H]2CCCN2C(=O)[C@@H](Cc2ccccc2)NC1=O [TYROCIDINE A] (cyclo(F[dF]NQYV[Orn]L[dF]P)) | Active | Active | Active | inactive |  | 
 |  |  | 1.56 µM (≈ 1.44 µg/mL) |  |  |  | C[C@@H]1[C@H](O)[C@@H](C)/C=C/C=C/C=C/C=C/C=C/C=C/C=C/[C@H](O[C@@H]2O[C@H](C)[C@@H](O)[C@H](N)[C@@H]2O)C[C@@H]2O[C@](O)(C[C@@H](O)C[C@@H](O)[C@H](O)CC[C@@H](O)C[C@@H](O)CC(=O)O[C@H]1C)C[C@H](O)[C@H]2C(=O)O [AMPHOTERICIN B] |  |  |  |  |  | 
50 µM (≈ 64.6 µg/mL) | 100 µM (≈ 129 µg/mL) | 6.25 µM (≈ 8.08 µg/mL) |  |  |  | Insoluble | CC(C)C[C@@H]1NC(=O)[C@H](CCCN)NC(=O)[C@H](C(C)C)NC(=O)[C@H](Cc2ccc(O)cc2)NC(=O)[C@H](CCC(N)=O)NC(=O)[C@H](CC(N)=O)NC(=O)[C@@H](Cc2ccccc2)NC(=O)[C@H](Cc2ccccc2)NC(=O)c2ccccc2NC(=O)[C@@H](Cc2ccccc2)NC1=O (cyclo([2Abz]F[dF]NQYV[Orn]L[dF])) |  |  |  |  |  | 
12.5 µM (≈ 16.2 µg/mL) | 25 µM (≈ 32.3 µg/mL) | 1.56 µM (≈ 2.02 µg/mL) | 12.5 µM (≈ 16.2 µg/mL) | 0.78 µM | 0.39 µM |  | CC(C)C[C@@H]1NC(=O)[C@H](CCCN)NC(=O)[C@H](C(C)C)NC(=O)[C@H](Cc2ccc(O)cc2)NC(=O)[C@H](CCCCN)NC(=O)[C@H](CC(N)=O)NC(=O)[C@@H](Cc2ccccc2)NC(=O)[C@H](Cc2ccccc2)NC(=O)c2ccccc2NC(=O)[C@@H](Cc2ccccc2)NC1=O (cyclo([2Abz]F[dF]NKYV[Orn]L[dF])) | Active | Active | Active |  | Active | Active
